Experimental data reported in ChEMBL document CHEMBL4610112, “Novel Pyrrolopyridone Bromodomain and Extra-Terminal Motif (BET) Inhibitors Effective in Endocrine-Resistant ER+ Breast Cancer with Acquired Resistance to Fulvestrant and Palbociclib” (J Med Chem, 2020).

Columns and labels:
[1] = Induction of thrombocytopenia in rat assessed as platelet count […] at 3 mg/kg, po administered daily for 10 days (reference value: […]); type: organism-based; conditions: in vivo, 240 h
[2] = target: Transcription intermediary factor 1-alpha (Homo sapiens, UniProt O15164); experiment: Binding affinity to human partial length TRIM24 phd bromodomain (P790 to P977 residues) expressed in bacterial expression system by BROMOscan assay
How it was run: (§1)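 BROMOscan panel of 40 bromodomains. Kd for DNA-tagged bromodomains determined by competition against an immobilized proprietary reference ligand.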

[3] = target: E3 ubiquitin-protein ligase TRIM33 (Homo sapiens, UniProt Q9UPN9); experiment: Binding affinity to human partial length TRIM33 phd bromodomain (D882 to A1087 residues) expressed in bacterial expression system by BROMOscan assay; how it was run: as §1
Chain of E3 ubiquitin-protein ligase TRIM33 (Q9UPN9 whole entry, the tested form may be a part): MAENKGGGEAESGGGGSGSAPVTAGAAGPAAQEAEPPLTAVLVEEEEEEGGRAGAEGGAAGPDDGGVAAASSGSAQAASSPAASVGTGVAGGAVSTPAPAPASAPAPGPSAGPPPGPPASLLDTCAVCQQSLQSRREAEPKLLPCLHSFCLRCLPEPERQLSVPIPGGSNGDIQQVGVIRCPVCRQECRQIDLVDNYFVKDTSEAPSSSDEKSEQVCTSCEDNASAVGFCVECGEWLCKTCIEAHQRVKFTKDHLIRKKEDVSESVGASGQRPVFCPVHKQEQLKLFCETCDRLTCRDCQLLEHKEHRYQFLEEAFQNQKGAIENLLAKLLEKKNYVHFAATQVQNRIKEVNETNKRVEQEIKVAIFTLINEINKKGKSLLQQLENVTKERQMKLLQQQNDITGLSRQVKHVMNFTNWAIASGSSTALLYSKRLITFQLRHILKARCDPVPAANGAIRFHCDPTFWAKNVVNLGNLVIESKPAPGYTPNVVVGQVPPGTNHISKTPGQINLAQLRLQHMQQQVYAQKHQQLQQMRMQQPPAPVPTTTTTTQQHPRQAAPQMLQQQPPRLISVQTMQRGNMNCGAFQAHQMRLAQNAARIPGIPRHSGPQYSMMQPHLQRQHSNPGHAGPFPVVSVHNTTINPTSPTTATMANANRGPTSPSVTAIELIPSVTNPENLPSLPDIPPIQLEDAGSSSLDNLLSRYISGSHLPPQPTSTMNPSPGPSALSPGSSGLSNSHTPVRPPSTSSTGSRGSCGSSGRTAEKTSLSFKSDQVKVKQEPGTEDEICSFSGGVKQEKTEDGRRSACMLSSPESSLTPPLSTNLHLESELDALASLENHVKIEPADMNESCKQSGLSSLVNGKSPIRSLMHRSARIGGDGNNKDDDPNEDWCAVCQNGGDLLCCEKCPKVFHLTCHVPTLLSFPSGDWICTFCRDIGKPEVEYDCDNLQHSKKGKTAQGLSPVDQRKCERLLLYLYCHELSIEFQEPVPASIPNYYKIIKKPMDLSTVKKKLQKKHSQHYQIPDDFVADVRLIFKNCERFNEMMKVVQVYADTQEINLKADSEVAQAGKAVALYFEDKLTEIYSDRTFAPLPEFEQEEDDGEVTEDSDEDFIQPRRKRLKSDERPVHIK

[4] = target: ATPase family AAA domain-containing protein 2B (Homo sapiens, UniProt Q9ULI0); experiment: Binding affinity to human partial length ATAD2B (Q955 to R1082 residues) expressed in bacterial expression system by BROMOscan assay; how it was run: as §1
Cytochrome P450 3A4 = Cytochrome P450 3A4 (Homo sapiens, UniProt P08684); experiment: Inhibition of human CYP3A4; type: ADME
[5] = target: Bromodomain-containing protein 8 (Homo sapiens, UniProt Q9H0E9); experiment: Binding affinity to human partial length BRD8 BD2 (D1095 to F1235 residues) expressed in mammalian expression system BROMOscan assay; how it was run: as §1
[6] = target: Nucleosome-remodeling factor subunit BPTF (Homo sapiens, UniProt Q12830); experiment: Binding affinity to human partial length FALZ (S2791 to H2911 residues) expressed in bacterial expression system by BROMOscan assay; how it was run: as §1
[7] = Growth inhibition of tamoxifen and palbociclib-resistant human MCF7:CPR cells measured after 5 days by Hoechst 33342 dye based imaging analysis; type: functional; conditions: 120 h
How it was run: (§2)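 Cells seeded at 2000/well in their maintenance medium, treated once the next day with compound (0.1 nM–10 μM; 0.1% DMSO final). Day 5 Hoechst 33342 staining with imaging count. Survival normalized to DMSO (100%) and JQ1 3 μM (0%). IC50 given as mean ± SEM from at least two passages, each in triplicate.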

[8] = target: SWI/SNF-related matrix-associated actin-dependent regulator of chromatin subfamily A member 4 (Homo sapiens, UniProt P51532); experiment: Binding affinity to human partial length SMARCA4 (A1448 to S1575 residues) expressed in bacterial expression system by BROMOscan assay; how it was run: as §1
Chain of SWI/SNF-related matrix-associated actin-dependent regulator of chromatin subfamily A member 4 (P51532 whole entry, the tested form may be a part): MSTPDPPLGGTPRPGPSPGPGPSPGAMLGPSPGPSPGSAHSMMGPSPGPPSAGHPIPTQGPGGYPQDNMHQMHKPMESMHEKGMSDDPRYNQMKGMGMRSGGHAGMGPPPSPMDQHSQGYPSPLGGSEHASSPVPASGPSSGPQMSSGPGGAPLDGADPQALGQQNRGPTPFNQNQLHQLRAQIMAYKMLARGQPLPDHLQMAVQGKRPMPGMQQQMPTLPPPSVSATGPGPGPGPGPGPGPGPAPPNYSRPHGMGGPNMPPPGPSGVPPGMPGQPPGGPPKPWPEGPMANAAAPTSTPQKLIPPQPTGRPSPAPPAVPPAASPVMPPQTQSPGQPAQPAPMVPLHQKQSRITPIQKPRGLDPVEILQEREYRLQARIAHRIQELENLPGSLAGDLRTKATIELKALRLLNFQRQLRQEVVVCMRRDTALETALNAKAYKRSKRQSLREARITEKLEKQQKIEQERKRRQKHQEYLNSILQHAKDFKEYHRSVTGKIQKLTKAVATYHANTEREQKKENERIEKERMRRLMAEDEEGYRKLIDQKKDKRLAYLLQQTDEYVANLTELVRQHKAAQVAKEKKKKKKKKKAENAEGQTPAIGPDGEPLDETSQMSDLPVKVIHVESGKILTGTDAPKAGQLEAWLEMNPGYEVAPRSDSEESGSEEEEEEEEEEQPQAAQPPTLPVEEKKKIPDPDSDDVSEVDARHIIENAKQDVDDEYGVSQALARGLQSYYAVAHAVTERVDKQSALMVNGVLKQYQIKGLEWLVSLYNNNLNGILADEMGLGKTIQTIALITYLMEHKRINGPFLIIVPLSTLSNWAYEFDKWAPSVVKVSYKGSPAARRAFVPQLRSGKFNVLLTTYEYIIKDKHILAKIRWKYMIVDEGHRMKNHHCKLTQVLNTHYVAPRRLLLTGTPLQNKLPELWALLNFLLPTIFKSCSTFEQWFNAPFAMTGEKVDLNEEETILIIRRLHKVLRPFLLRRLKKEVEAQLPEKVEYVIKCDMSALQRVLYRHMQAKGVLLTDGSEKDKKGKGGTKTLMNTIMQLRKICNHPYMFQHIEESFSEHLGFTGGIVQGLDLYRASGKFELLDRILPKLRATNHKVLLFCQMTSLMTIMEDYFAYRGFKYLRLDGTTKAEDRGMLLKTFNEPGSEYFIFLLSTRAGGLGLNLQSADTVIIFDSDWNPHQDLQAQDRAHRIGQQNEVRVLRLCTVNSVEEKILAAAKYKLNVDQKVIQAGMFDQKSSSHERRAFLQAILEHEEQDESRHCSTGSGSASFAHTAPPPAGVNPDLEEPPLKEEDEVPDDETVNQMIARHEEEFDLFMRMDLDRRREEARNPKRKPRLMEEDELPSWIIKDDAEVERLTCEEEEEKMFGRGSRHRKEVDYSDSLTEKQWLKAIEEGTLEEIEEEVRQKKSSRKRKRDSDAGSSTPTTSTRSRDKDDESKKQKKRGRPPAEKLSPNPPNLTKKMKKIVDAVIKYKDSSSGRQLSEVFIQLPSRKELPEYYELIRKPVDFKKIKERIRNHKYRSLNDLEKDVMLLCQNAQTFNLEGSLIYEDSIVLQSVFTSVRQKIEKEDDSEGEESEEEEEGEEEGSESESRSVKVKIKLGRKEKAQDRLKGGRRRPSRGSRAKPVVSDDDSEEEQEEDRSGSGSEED

[9] = Growth inhibition of tamoxifen-resistant human MCF7:5C cells measured after 5 days by Hoechst 33342 dye based imaging analysis; type: functional; conditions: 120 h; how it was run: as §2
[10] = target: Histone acetyltransferase KAT2B (Homo sapiens, UniProt Q92831); experiment: Binding affinity to human partial length PCAF (G715 to D831 residues) expressed in bacterial expression system by BROMOscan assay; how it was run: as §1
[11] = target: ATPase family AAA domain-containing protein 2 (Homo sapiens, UniProt Q6PL18); experiment: Binding affinity to human partial length ATAD2A (Q981 to R1108 residues) expressed in bacterial expression system by BROMOscan assay; how it was run: as §1
[12] = target: Bromodomain and PHD finger-containing protein 3 (Homo sapiens, UniProt Q9ULD4); experiment: Binding affinity to human partial length BRPF3 (E588 to G701 residues) expressed in bacterial expression system by BROMOscan assay; how it was run: as §1
[13] = Growth inhibition of tamoxifen-sensitive human MCF7:WS8 cells measured after 5 days by Hoechst 33342 dye based imaging analysis; type: functional; conditions: MCF7:WS8, 120 h; how it was run: as §2
[14] = target: Bromodomain adjacent to zinc finger domain protein 2B (Homo sapiens, UniProt Q9UIF8); experiment: Binding affinity to human partial length BAZ2B (S2054 to S2168 residues) expressed in bacterial expression system by BROMOscan assay; how it was run: as §1
[15] = Growth inhibition of human T47D:TDG cells harboring ESR1 D538G mutant measured after 5 days by Hoechst 33342 dye based imaging analysis; type: functional; conditions: 120 h; how it was run: as §2
MCF7:TAM1 = experiment: Growth inhibition of tamoxifen-resistant human MCF7:TAM1 cells measured after 5 days by Hoechst 33342 dye based imaging analysis; type: functional, cell-based; conditions: MCF7:TAM1, 120 h; how it was run: as §2
T47D = experiment: Growth inhibition of tamoxifen-sensitive human T47D cells measured after 5 days by Hoechst 33342 dye based imaging analysis; type: functional, cell-based; conditions: 120 h; how it was run: as §2
[16] = target: SWI/SNF-related matrix-associated actin-dependent regulator of chromatin subfamily A member 2 (Homo sapiens, UniProt P51531); experiment: Binding affinity to human partial length SMARCA2 (S1377 to Q1486 residues) expressed in bacterial expression system by BROMOscan assay; how it was run: as §1
Protein polybromo-1 = Protein polybromo-1 (Homo sapiens, UniProt Q86U86); experiment: Binding affinity to human partial length PBRM1 bromodomain 2 (S178 to E291 residues) expressed in bacterial expression system by BROMOscan assay; how it was run: as §1
Chain of Protein polybromo-1 (Q86U86 whole entry, the tested form may be a part): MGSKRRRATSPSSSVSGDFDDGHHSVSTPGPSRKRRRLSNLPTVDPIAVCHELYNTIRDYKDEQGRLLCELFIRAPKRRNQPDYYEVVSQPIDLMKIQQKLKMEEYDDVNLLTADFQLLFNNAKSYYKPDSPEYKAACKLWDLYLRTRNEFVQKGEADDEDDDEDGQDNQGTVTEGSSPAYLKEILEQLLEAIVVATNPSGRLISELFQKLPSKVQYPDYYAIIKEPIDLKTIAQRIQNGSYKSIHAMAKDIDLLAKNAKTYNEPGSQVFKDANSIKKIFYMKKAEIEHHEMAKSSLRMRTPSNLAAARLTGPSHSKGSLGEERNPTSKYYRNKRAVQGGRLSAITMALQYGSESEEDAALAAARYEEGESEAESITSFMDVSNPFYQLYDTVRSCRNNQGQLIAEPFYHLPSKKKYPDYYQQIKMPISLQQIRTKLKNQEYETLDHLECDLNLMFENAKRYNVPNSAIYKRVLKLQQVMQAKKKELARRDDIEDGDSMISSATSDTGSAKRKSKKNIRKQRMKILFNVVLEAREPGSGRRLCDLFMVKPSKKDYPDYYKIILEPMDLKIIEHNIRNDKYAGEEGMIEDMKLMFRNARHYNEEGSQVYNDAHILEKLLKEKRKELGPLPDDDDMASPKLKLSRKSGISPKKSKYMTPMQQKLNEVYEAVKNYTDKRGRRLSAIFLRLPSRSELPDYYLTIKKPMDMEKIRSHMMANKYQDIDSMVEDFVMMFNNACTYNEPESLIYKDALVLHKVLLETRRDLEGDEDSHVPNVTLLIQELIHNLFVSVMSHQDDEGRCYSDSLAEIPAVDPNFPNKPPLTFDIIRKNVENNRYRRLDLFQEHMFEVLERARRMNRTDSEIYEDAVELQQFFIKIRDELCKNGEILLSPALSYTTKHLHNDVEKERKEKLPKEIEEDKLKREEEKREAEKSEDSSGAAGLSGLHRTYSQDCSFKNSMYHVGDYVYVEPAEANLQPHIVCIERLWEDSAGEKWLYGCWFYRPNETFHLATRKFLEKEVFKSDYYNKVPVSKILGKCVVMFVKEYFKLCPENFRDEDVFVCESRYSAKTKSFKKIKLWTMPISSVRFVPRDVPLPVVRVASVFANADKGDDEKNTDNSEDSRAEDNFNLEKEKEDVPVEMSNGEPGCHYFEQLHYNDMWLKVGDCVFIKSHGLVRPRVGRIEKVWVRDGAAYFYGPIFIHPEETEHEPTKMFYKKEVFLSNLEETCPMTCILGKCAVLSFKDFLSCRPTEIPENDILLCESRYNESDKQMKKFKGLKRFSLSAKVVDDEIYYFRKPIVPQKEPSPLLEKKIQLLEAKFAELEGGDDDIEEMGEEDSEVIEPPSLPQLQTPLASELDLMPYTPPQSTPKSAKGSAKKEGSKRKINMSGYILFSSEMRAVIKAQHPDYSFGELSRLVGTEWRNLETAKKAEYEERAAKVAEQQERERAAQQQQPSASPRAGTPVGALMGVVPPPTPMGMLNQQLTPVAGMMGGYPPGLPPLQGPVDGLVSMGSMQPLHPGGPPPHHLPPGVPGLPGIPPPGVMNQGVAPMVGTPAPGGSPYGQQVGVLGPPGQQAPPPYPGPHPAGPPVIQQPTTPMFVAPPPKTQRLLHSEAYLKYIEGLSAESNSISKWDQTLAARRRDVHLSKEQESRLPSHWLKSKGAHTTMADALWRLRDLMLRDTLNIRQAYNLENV

[17] = target: Histone acetyltransferase KAT2A (Homo sapiens, UniProt Q92830); experiment: Binding affinity to human partial length GCN5L2 (E726 to K837 residues) expressed in bacterial expression system by BROMOscan assay; how it was run: as §1
[18] = Growth inhibition of fulvestrant-resistant human MCF7:CFR cells measured after 5 days by Hoechst 33342 dye based imaging analysis; type: functional, cell-based; conditions: 120 h
How it was run: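 MCF-7:CFR cells kept 2 days in phenol red-free RPMI 1640 with 10% charcoal–dextran FBS, then seeded at 2000 cells/well. Single treatment at 0.1 nM–10 μM (0.1% DMSO final) for 5 days. Nuclei stained with Hoechst 33342 and counted by imaging. Survival normalized to DMSO (100%) and JQ1 3 μM (0%). Mean ± SEM from at least two passages, triplicates in each.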

[19] = Growth inhibition of fulvestrant-resistant human MCF7:CFR 3D spheroid cells at 100 nM supplemented with fresh medium containing compound every 2 to 3 days for 9 days by celltitre-glo assay relative to control; type: functional
How it was run: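 MCF-7:CFR cells seeded at 1000 cells/well in ultralow-attachment round-bottom plates and grown 24 h untreated as spheroids. Half the medium then replaced with 2× treatment medium, repeated every 2–3 days. Viability read by CellTiter-Glo 3D luminescence at day 9 and normalized to blank (medium plus reagent).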

[20] = target: Bromodomain and WD repeat-containing protein 1 (Homo sapiens, UniProt Q9NSI6); experiment: Binding affinity to human partial length WDR9 bromodomain 2 (A1310 to E1430 residues) expressed in bacterial expression system by BROMOscan assay; how it was run: as §1
[21] = target: Bromodomain-containing protein 7 (Homo sapiens, UniProt Q9NPI1); experiment: Binding affinity to human partial length BRD7 (L125 to R254 residues) expressed in mammalian expression system by BROMOscan assay; how it was run: as §1
Chain of Bromodomain-containing protein 7 (Q9NPI1 whole entry, the tested form may be a part): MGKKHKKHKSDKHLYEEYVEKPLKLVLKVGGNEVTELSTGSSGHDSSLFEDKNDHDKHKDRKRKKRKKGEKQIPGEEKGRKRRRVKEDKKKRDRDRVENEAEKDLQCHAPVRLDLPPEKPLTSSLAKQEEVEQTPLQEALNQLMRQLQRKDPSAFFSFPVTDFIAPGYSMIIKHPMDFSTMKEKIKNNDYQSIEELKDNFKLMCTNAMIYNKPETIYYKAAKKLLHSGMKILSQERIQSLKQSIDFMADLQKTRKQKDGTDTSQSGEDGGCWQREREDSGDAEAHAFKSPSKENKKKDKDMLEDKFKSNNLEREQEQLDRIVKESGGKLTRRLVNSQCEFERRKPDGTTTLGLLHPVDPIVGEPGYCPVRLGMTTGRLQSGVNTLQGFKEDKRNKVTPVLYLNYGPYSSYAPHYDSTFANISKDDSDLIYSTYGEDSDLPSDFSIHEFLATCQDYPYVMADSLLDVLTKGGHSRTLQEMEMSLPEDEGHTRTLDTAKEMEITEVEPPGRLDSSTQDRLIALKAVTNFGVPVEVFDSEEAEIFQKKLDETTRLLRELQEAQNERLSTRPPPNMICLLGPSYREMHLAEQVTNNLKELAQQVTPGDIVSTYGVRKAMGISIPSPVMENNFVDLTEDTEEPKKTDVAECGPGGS

CCS(=O)(=O)Nc1ccc(Oc2ccc(F)cc2F)c(-c2cn(C)c(=O)c3[nH]ccc23)c1 [MIVEBRESIB]
173 10^3/µL: platelet count [1]

CCS(=O)(=O)Nc1cc(-c2cn(C)c3c(=O)[nH]ccc23)cc2c1ccn2C(C)(c1ccccn1)c1ccccn1
< 0.01 µM: IC50 [7] | IC50 ([9]; read-out: IC50) | IC50 ([13]; read-out: IC50) | IC50 ([15]; read-out: IC50) | IC50 (MCF7:TAM1; read-out: IC50) | IC50 (T47D; read-out: IC50)
0.00631 µM: IC50 ([15]; read-out: pIC50 (converted))
0.00398 µM: IC50 ([13]; read-out: pIC50 (converted))
0.00316 µM: IC50 (MCF7:TAM1; read-out: pIC50 (converted)) | IC50 (T47D; read-out: pIC50 (converted))
100%: growth inhibition (GI) [19]
0.0009 µM: IC50 [18]
0.002 µM: IC50 ([9]; read-out: pIC50 (converted))
> 10 µM: Kd [2] | Kd [3] | Kd [4] | Kd [5] | Kd [6] | Kd [8] | Kd [10] | Kd [11] | Kd [12] | Kd [14] | Kd [16] | Kd (Protein polybromo-1) | Kd [17] | Kd [20] | Kd [21]
≥ 10 µM: IC50 (Cytochrome P450 3A4)
